By IC50 is commonly meant the concentration at which inhibition is half-maximal. Higher therefore signals weaker potency. One may read the Ki as the dissociation constant of the complex between target and ligand, obtained from inhibition or displacement. A low value points to a stronger hold on the target. A word on the ED50: it is the dose that gives a 50% effect, or the effect in half of the subjects.

Assay [1] has as its target T1, Sodium-dependent dopamine transporter (Homo sapiens, UniProt Q01959). Briefly: Inhibition of reuptake of [3H]DA (20 nM) by dopamine transporter. The essentials:
(§1)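 Uptake used whole confluent cells: hSERT in HEK293; hDAT in C6, later HEK293. Cells were washed and scraped in PBS at 25 °C, then preincubated 10 min with drug in Krebs HEPES at 25 °C. [3H]5HT or [3H]DA was added at 20 nM final for 10 min, then filtered on 0.05% polyethylenimine-soaked filters. Six drug concentrations, each in triplicate.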

The target in assay [2] is T1, Sodium-dependent dopamine transporter. Nature of the assay: Binding affinity against cloned human dopamine transporter using 40-80 pM [125I]RTI. An outline of the steps:
(§2)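 Membranes from cells expressing recombinant human transporters: DAT in C6 cells, later HEK293; SERT and NET in HEK293. Cells lysed (2 mM HEPES, 1 mM EDTA), spun at 30000g, resuspended in 0.32 M sucrose, about 15 µg protein. GF/C filtration. Duplicates; IC50 converted to Ki by Cheng-Prusoff.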

Assay [3] has as its target T2, Sodium-dependent noradrenaline transporter (Homo sapiens, UniProt P23975). Nature of the assay: Binding affinity against norepinephrine cloned human transporter using 40-80 pM [125I]RTI.
Target sequence in this assay (P23975 whole entry): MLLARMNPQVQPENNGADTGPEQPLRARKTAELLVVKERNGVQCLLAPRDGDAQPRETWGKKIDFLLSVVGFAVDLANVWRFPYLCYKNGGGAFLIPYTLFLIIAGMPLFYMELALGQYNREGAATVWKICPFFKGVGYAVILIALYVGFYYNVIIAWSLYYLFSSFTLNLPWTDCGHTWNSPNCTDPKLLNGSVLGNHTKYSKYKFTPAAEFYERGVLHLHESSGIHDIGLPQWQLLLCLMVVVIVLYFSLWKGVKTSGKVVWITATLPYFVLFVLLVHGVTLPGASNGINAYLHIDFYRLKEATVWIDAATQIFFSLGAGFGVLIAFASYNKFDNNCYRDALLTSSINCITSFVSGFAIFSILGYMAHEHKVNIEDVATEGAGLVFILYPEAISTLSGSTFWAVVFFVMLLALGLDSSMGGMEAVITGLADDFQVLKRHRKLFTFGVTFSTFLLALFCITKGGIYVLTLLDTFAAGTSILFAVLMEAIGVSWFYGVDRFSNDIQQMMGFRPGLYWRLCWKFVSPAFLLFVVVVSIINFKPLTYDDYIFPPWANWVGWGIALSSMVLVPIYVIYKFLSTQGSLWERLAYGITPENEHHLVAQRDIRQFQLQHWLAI
Assay [4] has as its target T2, Sodium-dependent noradrenaline transporter. Briefly: Inhibition of reuptake of [3H]-NE (20 nM) by norepinephrine transporter.
Target sequence in this assay (P23975 whole entry): as above
Assay [5] concerns the target T3, Sodium-dependent serotonin transporter (Homo sapiens, UniProt P31645). Nature of the assay: Binding affinity against cloned serotonin human transporter using 40-80 PM [125I]RTI. The essentials: as §2
Target sequence in this assay (P31645 whole entry): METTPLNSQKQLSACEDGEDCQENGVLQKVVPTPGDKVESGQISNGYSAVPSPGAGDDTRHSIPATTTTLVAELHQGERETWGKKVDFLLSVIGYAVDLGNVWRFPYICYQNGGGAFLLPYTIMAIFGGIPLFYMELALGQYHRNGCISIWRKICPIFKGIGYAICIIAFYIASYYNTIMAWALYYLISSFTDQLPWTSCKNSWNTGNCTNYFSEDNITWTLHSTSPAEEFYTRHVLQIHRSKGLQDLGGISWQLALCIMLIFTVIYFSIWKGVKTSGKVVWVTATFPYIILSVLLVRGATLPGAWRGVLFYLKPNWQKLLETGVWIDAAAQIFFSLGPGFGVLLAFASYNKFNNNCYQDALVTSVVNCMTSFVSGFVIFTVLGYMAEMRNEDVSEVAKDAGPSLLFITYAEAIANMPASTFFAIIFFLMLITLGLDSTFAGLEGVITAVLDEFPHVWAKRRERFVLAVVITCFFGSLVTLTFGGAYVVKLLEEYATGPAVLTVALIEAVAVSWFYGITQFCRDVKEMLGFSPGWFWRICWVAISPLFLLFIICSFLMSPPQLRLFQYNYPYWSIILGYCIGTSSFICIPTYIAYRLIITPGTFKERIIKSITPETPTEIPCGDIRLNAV
The target in assay [6] is T3, Sodium-dependent serotonin transporter. Briefly: Inhibition of reuptake of [3H]5-HT (20 nM) by serotonin transporter. An outline of the steps:
as §1
Target sequence in this assay (P31645 whole entry): as above

The species entered for a further assay is Mus musculus. Briefly: Effective dose on 8 hr locomotor assay in mice (value is standard error of the population of 72 independent determinations). It counts as functional. An outline of the steps:
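Groups of 8 nonhabituated male Swiss-Webster mice (Hsd:ND4, 2-3 months), dosed ip in 0.9% saline vehicle just before testing. Horizontal photobeam breaks counted in 10-min bins for 8 h from 0800 h, one mouse per chamber.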

Assay [7] can be described thus: Effective dose for generalization to 10 mg/kg cocaine in rat (value is standard error of the population of 88 independent determinations). It counts as functional.
Assay [8] deals with T3, Sodium-dependent serotonin transporter. Nature of the assay: Ratio of serotonin uptake to serotonin binding.
Target sequence in this assay (P31645 whole entry, looked up): as the sequence (P31645 whole entry) above
Assay [9] concerns the target Monoamine transporters; serotonin & dopamine (Homo sapiens) (UniProt P31645+Q01959). Briefly: Ratio of inhibition of serotonin uptake to inhibition of dopamine uptake. It counts as protein assay.
Assay [10] concerns the target T1, Sodium-dependent dopamine transporter. Nature of the assay: Ratio of dopamine uptake to dopamine binding.
In assay [11] the target is T2, Sodium-dependent noradrenaline transporter. Briefly: Ratio of norepinephrine uptake to norepinephrine binding.
Target sequence in this assay (P23975 whole entry, looked up): as the sequence (P23975 whole entry) above

SMILES strings stand for the structures.

T1 sequence (Q01959 whole entry): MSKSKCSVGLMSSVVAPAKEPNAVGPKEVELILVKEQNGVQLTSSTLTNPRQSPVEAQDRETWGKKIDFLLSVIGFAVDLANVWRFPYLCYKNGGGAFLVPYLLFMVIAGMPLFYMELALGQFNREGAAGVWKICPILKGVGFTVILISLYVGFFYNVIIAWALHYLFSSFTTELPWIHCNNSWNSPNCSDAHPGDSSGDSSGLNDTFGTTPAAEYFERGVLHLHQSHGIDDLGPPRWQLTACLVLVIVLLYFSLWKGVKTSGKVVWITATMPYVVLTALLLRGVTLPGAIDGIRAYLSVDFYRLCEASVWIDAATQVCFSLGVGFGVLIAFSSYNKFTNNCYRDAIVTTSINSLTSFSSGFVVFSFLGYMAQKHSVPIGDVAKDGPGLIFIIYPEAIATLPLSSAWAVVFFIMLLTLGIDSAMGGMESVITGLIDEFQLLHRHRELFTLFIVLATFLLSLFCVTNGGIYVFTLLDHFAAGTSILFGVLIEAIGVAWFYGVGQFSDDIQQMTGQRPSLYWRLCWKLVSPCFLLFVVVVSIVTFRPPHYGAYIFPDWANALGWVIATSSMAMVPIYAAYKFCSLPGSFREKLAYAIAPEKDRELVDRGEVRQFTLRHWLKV
Chain of Monoamine transporters; serotonin & dopamine (Homo sapiens) (P31645 whole entry, looked up): as the sequence (P31645 whole entry) above
Chain of Monoamine transporters; serotonin & dopamine (Homo sapiens) (Q01959 whole entry, looked up): as the sequence (Q01959 whole entry) above

`CC(C)N(C)[C@@H]1C[C@@H](c2ccc(Cl)c(Cl)c2)c2ccccc21`: the IC50 in assay [1] was found to be 190 nM; in [4] it was 420 nM; in assay [6], 1500 nM. Also, the Ki was 180 nM in assay [2], 260 nM in assay [3] and 44 nM in assay [5]. Also, the ED50 in the assay filed under Mus musculus came to 2.9 mg/kg; in assay [7] it was 3.3 mg/kg. The figures for the Ratio in assay [8], in assay [9] and in assay [10] were 34, 7.9 and 1.1, respectively.

For the compound `CC(C)N[C@@H]1C[C@@H](c2ccc(Cl)c(Cl)c2)c2ccccc21`, the values for the IC50 in assay [1], in assay [4] and in assay [6] were 51 nM, 75 nM and 240 nM, respectively. For the same compound, the results for the Ki in assay [2], in assay [3] and in [5] were 32 nM, 110 nM and 93 nM, respectively. In the assay filed under Mus musculus, the 50% effective dose (ED50) worked out at 3.1 mg/kg. Besides, the Ratio in [8] was 2.6; in assay [9] it was 4.7; in assay [10] it was 1.6; in [11] it was 0.68.

Take `CCCN[C@@H]1C[C@@H](c2ccc(Cl)c(Cl)c2)c2ccccc21` (relative stereo): the IC50 in assay [1] worked out at 53 nM; in assay [4], 130 nM; in assay [6], 480 nM. Besides, the results for the Ki in assay [2], in assay [3] and in [5] were 220 nM, 55 nM and 130 nM, respectively. For the same compound, the ED50 in the assay filed under Mus musculus amounted to 8.1 mg/kg; in assay [7], 2.3 mg/kg. Moreover, the Ratio in assay [8] came out at 3.7; in assay [9], 9.1; in assay [10], 0.24; in assay [11] it was 2.4.

In the case of `CCN(C)[C@@H]1C[C@@H](c2ccc(Cl)c(Cl)c2)c2ccccc21` (relative stereo), the IC50 in assay [1] worked out at 270 nM; in assay [4], 150 nM; in assay [6], 24 nM. In addition, the Ki in assay [2] came out at 39 nM; in assay [3], 250 nM; in assay [5], 16 nM. The compound further displayed an ED50 in the assay listed under Mus musculus of 2.7 mg/kg. Further, the Ratio in assay [8] was determined as 1.5; in assay [9] it was 0.089; in [10] it was 6.9; in assay [11], 0.6.

As for `CCN(C)[C@H]1C[C@@H](c2ccc(Cl)c(Cl)c2)c2ccccc21` (relative stereo), the 50% inhibitory concentration (IC50) in [1] was found to be 530 nM; in assay [4], 4400 nM; in assay [6], 72 nM. The values for the inhibitory constant (Ki) in [2], in assay [3] and in [5] were 660 nM, 2400 nM and 13 nM, respectively. The Ratio in assay [8] came out at 5.5; in assay [9] it was 0.14; in [10] it was 0.8; in assay [11] it was 1.8.

Take `CN(C)[C@@H]1C[C@@H](c2ccc(Cl)c(Cl)c2)c2ccccc21.O=C(O)/C=C\C(=O)O` (relative stereo): the half-inhibitory concentration (IC50) was found to be 200 nM in assay [1], 34 nM in assay [4] and 65 nM in [6]. Also, the Ki in [2] turned out to be 19 nM; in [3], 95 nM; in assay [5] it was 0.33 nM. Besides, the ED50 in the assay filed under Mus musculus is 2.4 mg/kg; in [7], 1.3 mg/kg.

On to `CCCN(C)[C@@H]1C[C@@H](c2ccc(Cl)c(Cl)c2)c2ccccc21` (relative stereo), for which the IC50 in [1] was 340 nM; in assay [4], 640 nM; in assay [6], 190 nM. Also, the Ki in assay [2] is 250 nM; in assay [3] it was 400 nM; in assay [5], 91 nM. In addition, the figures for the ED50 (in the assay listed under Mus musculus; in [7]) were 1.7 mg/kg and 1.5 mg/kg, respectively. The Ratio in assay [8] worked out at 2.1; in [9] it was 0.56; in assay [10], 1.4; in assay [11], 1.6.

With `CC(C)(C)N[C@@H]1C[C@@H](c2ccc(Cl)c(Cl)c2)c2ccccc21` (relative stereo), the half-inhibitory concentration (IC50) turned out to be 370 nM in [1], 310 nM in [4] and 3100 nM in [6]. Further, the Ki worked out at 130 nM in assay [2], 150 nM in [3] and 740 nM in assay [5]. The median effective dose (ED50) in the assay filed under Mus musculus was above 28 mg/kg. The Ratio in assay [8] came to 4.2; in assay [9], 8.4; in [10] it was 2.8; in assay [11], 2.1.

With `COC(=O)[C@H]1[C@@H](OC(=O)c2ccccc2)C[C@@H]2CC[C@H]1N2C` [COCAINE], the ED50 in the assay filed under Mus musculus was found to be 7.92 mg/kg; in assay [7], 3.61 mg/kg.

Source of the values: ChEMBL document CHEMBL1133565 (J Med Chem, 2000).
